# Experimental data from ChEMBL document CHEMBL1129428 (J Med Chem, 1996).
# Columns and labels:
# Mus musculus [1] = assay: Anticonvulsant activity after intraperitoneal injection into mice by using MES screen test after 0.25 hr; type: functional
# Mus musculus [2] = assay: Anticonvulsant activity after intraperitoneal injection into mice by using scPTZ screen after 0.5 hr; type: functional
# Mus musculus [3] = assay: Compound was tested for anticonvulsant activity after intraperitoneal injection into mice by using scPTZ screen test after 0.25 hr; type: functional; details: ip
# How it was run: (§1)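 Quantitative intraperitoneal mouse testing in the MES, scPTZ or rotorod neurotoxicity screens at the peak time given for each compound (0.25–2 h). ED50 or TD50 reported in mg/kg with 95% CI and slope (SE).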
# [4] = Compound was tested for toxicity after intraperitoneal injection into mice by using neurotoxicity screen test after 0.25 hr; details: mouse, in vivo, ip
# [5] = Compound was tested for toxicity after oral administration in rat by using neurotoxicity screen test after 0.5 hr; details: in vivo
# Mus musculus [6] = assay: Anticonvulsant activity after intraperitoneal injection into mice by using MES screen test after 0.5 hr; type: functional
# Mus musculus [7] = assay: Anticonvulsant activity after intraperitoneal injection into mice measured in a maximal electroshock scree (MES) screen; type: functional
# Mus musculus [8] = assay: Anticonvulsant activity after intraperitoneal injection into mice by using scPTZ screen test after 4 hr; type: functional
# Rattus norvegicus [9] = assay: Compound was tested for anticonvulsant activity after Oral Administration into Rats by using MES screen test after 0.25h,dose 12.5 mg/kg; No activity was demonstarted; type: functional, organism-based; design: dose 12.5 mg/kg
# How it was run: (§2)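 Rats received the compound orally. […] Rats were tested in the MES screen at 0.25, 0.5, 1, 2 and 4 h. Each value is the number of rats protected out of 4. The test followed NINDS procedures.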
# Rattus norvegicus [10] = assay: Compound was tested for anticonvulsant activity after Oral Administration into Rats by using MES screen test after 2h.,dose 12.5 mg/kg; number of rats out of four which were protected; type: functional; how it was run: as §2
# Rattus norvegicus [11] = assay: Compound was tested for anticonvulsant activity after Oral Administration into Rats by using MES screen test after 4h,dose 12.5 mg/kg; No activity was demonstarted; type: functional, organism-based; design: dose 12.5 mg/kg; how it was run: as §2
# Rattus norvegicus [12] = assay: Compound was tested for anticonvulsant activity after Oral Administration into Rats by using MES screen test after 0.5h,dose 12.5 mg/kg; No activity was demonstarted; type: functional, organism-based; design: dose 12.5 mg/kg; how it was run: as §2
# Rattus norvegicus [13] = assay: Compound was tested for anticonvulsant activity after Oral Administration into Rats by using MES screen test after 1h,dose 12.5 mg/kg; number of rats out of four which were protected; type: functional; how it was run: as §2
# Mus musculus [14] = assay: Compound was tested for toxicity after intraperitoneal injection into mice by using toxicity screen test after 4 hr; type: organism-based; details: in vivo, ip
# How it was run: (§3)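 Mice injected intraperitoneally at 30, 100 and 300 mg/kg and examined 0.5 and 4 h afterwards. Each entry is the minimum dose giving activity (MES protection, scPTZ protection, or rotorod failure for neurotoxicity) in half or more of the mice. Activity is called absent if nothing occurs at 300 mg/kg.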
# Mus musculus [15] = assay: Compound was tested for anticonvulsant activity after intraperitoneal injection into mice by using MES screen test after 0.5 hr; type: functional; details: ip; how it was run: as §3
# Mus musculus [16] = assay: Compound was tested for anticonvulsant activity after intraperitoneal injection into mice by using scPTZ screen test after 0.5 hr; type: functional; details: ip; how it was run: as §3
# [17] = Compound was tested for […] after intraperitoneal injection into mice by using neurotoxicity screen test after 2 hr; type: organism-based; details: mouse, in vivo, ip; how it was run: as §1
# Rattus norvegicus [18] = assay: Compound was tested for anticonvulsant activity after Oral Administration into Rats by using MES screen test after 4h,dose 50 mg/kg; number of rats out of four which were protected; type: functional; how it was run: as §2
# Rattus norvegicus [19] = assay: Compound was tested for anticonvulsant activity after Oral Administration into Rats by using MES screen test after 2h,dose 50 mg/kg; number of rats out of four which were protected; type: functional; how it was run: as §2
# Rattus norvegicus [20] = assay: Compound was tested for anticonvulsant activity after Oral Administration into Rats by using MES screen test after 0.25h,dose 50 mg/kg; No activity was demonstarted; type: functional, organism-based; design: dose 50 mg/kg; how it was run: as §2
# Rattus norvegicus [21] = assay: Compound was tested for anticonvulsant activity after Oral Administration into Rats by using MES screen test after 0.5h,dose 50 mg/kg; number of rats out of four which were protected; type: functional; how it was run: as §2
# Rattus norvegicus [22] = assay: Compound was tested for anticonvulsant activity after Oral Administration into Rats by using MES screen test after 1h,dose 50 mg/kg; number of rats out of four which were protected; number of rats out of four which were protected; type: functional; how it was run: as §2
# Mus musculus [23] = assay: Compound was tested for toxicity after intraperitoneal injection into mice using toxicity screen test; details: in vivo, ip
# Mus musculus [24] = assay: Toxicity after intraperitoneal injection into mice by using toxicity screen test after 0.5 hr; type: organism-based; details: in vivo, ip; how it was run: as §3
# Mus musculus [25] = assay: Compound was tested for anticonvulsant activity after intraperitoneal injection into mice by using MES screen test after 2 hr; type: functional; details: ip; how it was run: as §1
# Mus musculus [26] = assay: Compound was tested for anticonvulsant activity after intraperitoneal injection into mice by using scPTZ screen test after 2 hr; type: functional; details: ip; how it was run: as §1
# [27] = Compound was tested for toxicity after intraperitoneal injection into mice by using neurotoxicity screen test after 2 hr; type: organism-based; details: mouse, in vivo, ip; how it was run: as §1
# Rattus norvegicus [28] = assay: Compound was tested for anticonvulsant activity after Oral Administration into Rats by using MES screen test after 4h,dose 12.5 mg/kg; number of rats out of four which were protected; type: functional; how it was run: as §2
# Rattus norvegicus [29] = assay: Anticonvulsant activity after oral administration into rats; type: functional; design: concentration or dose not given beside the values
# Rattus norvegicus [30] = assay: Compound was tested for anticonvulsant activity after Oral Administration into rat by using MES screen test after 6 hr; type: functional
# How it was run: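 Oral dosing in rats, maximal electroshock challenge, with ED50, 95% CI, slope and SE determined at the time listed for each compound (0.25 to 6 h range).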
# Rattus norvegicus [31] = assay: Compound was tested for anticonvulsant activity after Oral Administration into Rats by using MES screen test after 2h,dose 12.5 mg/kg; number of rats out of four which were protected; type: functional; how it was run: as §2
# [32] = Protection index = TD50/ED50 (MES); details: mouse, in vivo; read-out: PI
# Mus musculus [33] = assay: Compound was tested for anticonvulsant activity after intraperitoneal injection into mice by using MES screen test after 1 hr; type: functional; details: ip; how it was run: as §1
# [34] = Compound was tested for toxicity after intraperitoneal injection into mice by using neurotoxicity screen test after 1 hr; type: organism-based; details: mouse, in vivo, ip; how it was run: as §1
# Rattus norvegicus [35] = assay: Compound was tested for anticonvulsant activity after Oral Administration into Rats by using MES screen test after 0.25h,dose 12.5 mg/kg; number of rats out of four which were protected; type: functional; how it was run: as §2
# [36] = Protection index = TD50/ED50 (scPTZ ); type: ADME; details: read-out: PI
# How it was run: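 Protection index calculated as TD50/ED50 from mouse intraperitoneal scPTZ ED50 and rotorod TD50 values, each taken at its own peak time.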
# Rattus norvegicus [37] = assay: Compound was tested for anticonvulsant activity after Oral Administration into Rats by using MES screen test after 4h,dose 15 mg/kg; number of rats out of four which were protected; type: functional; how it was run: as §2
# Rattus norvegicus [38] = assay: Compound was tested for anticonvulsant activity after Oral Administration into Rats by using MES screen test after 0.25h,dose 15 mg/kg; No activity was demonstarted; type: functional, organism-based; design: dose 15 mg/kg; how it was run: as §2
# Rattus norvegicus [39] = assay: Compound was tested for anticonvulsant activity after Oral Administration into Rats by using MES screen test after 0.5h,dose 15 mg/kg; No activity was demonstarted; type: functional, organism-based; design: dose 15 mg/kg; how it was run: as §2
# Rattus norvegicus [40] = assay: Compound was tested for anticonvulsant activity after Oral Administration into Rats by using MES screen test after 1h,dose 15 mg/kg; number of rats out of four which were protected; type: functional; how it was run: as §2
# Rattus norvegicus [41] = assay: Compound was tested for anticonvulsant activity after Oral Administration into Rats by using MES screen test after 2h,dose 15 mg/kg; number of rats out of four which were protected; type: functional; how it was run: as §2
# Rattus norvegicus [42] = assay: Compound was tested for anticonvulsant activity after Oral Administration into rat by using MES screen test after 2 hr dose 12.5 mg/kg; type: functional
# Mus musculus [43] = assay: Compound was tested for anticonvulsant activity after intraperitoneal injection into mice by using MES screen test after 1h,dose 12.50 mg/kg; type: functional; details: ip
# Rattus norvegicus [44] = assay: Compound was tested for anticonvulsant activity after Oral Administration into Rats by using MES screen test after 2h,dose 12.5 mg/kg; No activity was demonstarted; type: functional, organism-based; design: dose 12.5 mg/kg; how it was run: as §2
# Mus musculus [45] = assay: Compound was tested for anticonvulsant activity after intraperitoneal injection into mice by using MES screen test after 4 hr; type: functional; details: ip; how it was run: as §3
# Mus musculus [46] = assay: Compound was tested for anticonvulsant activity after intraperitoneal injection into mice by using scPTZ screen test after 4 hr; type: functional; details: ip; how it was run: as §3
# [47] = Compound was tested for toxicity after intraperitoneal injection into mice by using neurotoxicity screen test after 4 hr; type: organism-based; details: mouse, in vivo, ip; how it was run: as §3
# Rattus norvegicus [48] = assay: Compound was tested for anticonvulsant activity after Oral Administration into rat by using MES screen test at 4 hr; type: functional
# How it was run: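 Rats dosed orally, typically at 50 mg/kg first, then mostly 12.5 mg/kg (some compounds at 30 mg/kg), and tested by maximal electroshock. Four rats per compound, scored at 0.25, 0.5, 1, 2 and 4 h as the number of rats protected out of 4.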
# [49] = Compound was tested for toxicity after oral administration in rat by using neurotoxicity screen test after 0.25-24 hr; type: organism-based; details: in vivo
# How it was run: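 Rat neurotoxicity after oral dosing, observed at 0.25, 0.5, 1, 2, 4, 6, 8 and 24 h (8 h omitted for one compound).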
SMILES,Dose (Mus musculus [2]) [mg/kg],Dose (Mus musculus [6]) [mg/kg],Dose (Mus musculus [7]) [mg/kg],Dose (Mus musculus [8]) [mg/kg],Activity (Rattus norvegicus [9]),Activity (Rattus norvegicus [12]),Activity (Rattus norvegicus [13]),Dose (Mus musculus [14]) [mg/kg],Dose (Mus musculus [24]) [mg/kg],Activity (Rattus norvegicus [28]),Activity (Rattus norvegicus [29]),Activity (Rattus norvegicus [31]),selectivity ratio [32],further results
CCCC(CCC)C(=O)O [VALPROIC ACID],300,,,,,,,,,,,,,ED50 (Mus musculus [1]): 287 mg/kg; ED50 (Mus musculus [3]): 209 mg/kg; TD50 at 0.25 h [4]: 483 mg/kg; TD50 at 0.5 h [5]: 859 mg/kg
NC(=O)N/N=C\c1ccc(OCc2ccccc2)cc1,,300,300,100,No activity,No activity,1,,,,,,,Activity (Rattus norvegicus [10]): 1; Activity (Rattus norvegicus [11]): No activity
NC(=O)N/N=C\c1ccc(Oc2cccc(Cl)c2)cc1,30,30,100,300,,,,100,,,,,,ED50 (Mus musculus [15]): 27.7 mg/kg; ED50 (Mus musculus [16]): 41.2 mg/kg; TD50 at 2 h [17]: 64.5 mg/kg; Activity (Rattus norvegicus [18]): 4; Activity (Rattus norvegicus [19]): 4; Activity (Rattus norvegicus [20]): No activity; Activity (Rattus norvegicus [21]): 4; Activity (Rattus norvegicus [22]): 4; Dose (Mus musculus [23]): 300 mg/kg
CCc1ccc(Oc2ccc(/C=N/NC(N)=O)cc2)cc1,300,30,30,,No activity,,4,100,300,4,2,4,3.32,ED50 (Mus musculus [25]): 10.3 mg/kg; ED50 (Mus musculus [26]): > 100 mg/kg; TD50 at 2 h [27]: 34 mg/kg; ED50 (Rattus norvegicus [30]): 6.48 mg/kg
C/C(=N/NC(N)=O)c1ccc(Sc2ccc(Br)cc2)cc1,300,100,30,,,,4,300,,4,3,4,11.3,ED50 (Mus musculus [33]): 3.82 mg/kg; ED50 (Mus musculus [16]): 41.9 mg/kg; TD50 at 1 h [34]: 43.2 mg/kg; Activity (Rattus norvegicus [35]): 1; selectivity ratio [36]: 1.03
CCC(C)(C)c1ccc(Oc2ccc(/C=N/NC(N)=O)cc2)cc1,,300,,,,,,,,,,,,Activity (Rattus norvegicus [37]): 4; Activity (Rattus norvegicus [38]): No activity; Activity (Rattus norvegicus [39]): No activity; Activity (Rattus norvegicus [40]): 2; Activity (Rattus norvegicus [41]): 3
NC(=O)N/N=C/c1ccc(Oc2cc(F)ccc2F)cc1,100,100,300,,No activity,,1,300,300,1,1,,,ED50 (Rattus norvegicus [42]): 11.4 mg/kg
Cc1ccc(C)c(Oc2ccc(/C=N/NC(N)=O)cc2)c1,30,100,100,300,,No activity,1,300,,,,,10.3,ED50 (Mus musculus [43]): 34.7 mg/kg; TD50 at 2 h [27]: 356 mg/kg; Activity (Rattus norvegicus [11]): No activity; Activity (Rattus norvegicus [35]): 1; Activity (Rattus norvegicus [44]): No activity
CC(C)(C)c1ccc(Oc2ccc(/C=N\NC(N)=O)cc2)cc1,,100,30,100,No activity,No activity,4,100,100,4,,4,,ED50 (Mus musculus [45]): 8.87 mg/kg; ED50 (Mus musculus [46]): > 150 mg/kg; TD50 at 4 h [47]: 106 mg/kg; ED50 (Rattus norvegicus [48]): 1.68 mg/kg; TD50 [49]: > 500 mg/kg
